Screens as filed in PubChem.
RGS4 inh: inhibitors of human RGS4 | P49798 | HEK293 M3R/RGS4 inducible, Fluo-4 calcium flux; hits give high values; triggered by carbachol at its EC20 | B-score at 10 µM | actives 0.45% (n = 310,000) | AID 463165;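 active means B-score, a plate-corrected calcium signal, over three deviations above library mean, with baseline fluorescence within five deviations of library mean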;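 further: RGS4 expression induced by doxycycline in cells with stable M3 receptor; B-score is computed from the integrated fluorescence ratio over baseline after carbachol; higher B-score means a larger calcium signal and so more RGS4 inhibition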
Target sequence (P49798 whole entry, looked up): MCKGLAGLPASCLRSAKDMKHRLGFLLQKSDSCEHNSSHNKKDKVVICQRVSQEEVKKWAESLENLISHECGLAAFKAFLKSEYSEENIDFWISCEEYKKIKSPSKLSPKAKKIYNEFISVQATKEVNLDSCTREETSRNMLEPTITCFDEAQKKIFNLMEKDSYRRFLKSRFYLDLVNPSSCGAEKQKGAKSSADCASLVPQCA
MrgX1 antag: blocks BAM8-22 activation of human MrgX1 receptor; Q96LB2; MRGX1-HEK293 calcium flux, Fluo-4, BAM8-22 antagonism; hits give low values; B-score at 10 µM; actives 1.3% (n = 310,000); AID 588676;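 active means calcium-response B-score plate-corrected more than 3 library SD below zero, starting fluorescence within 5 deviations, no agonist response on first addition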;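 further: peak minus trough fluorescence over baseline after final BAM8-22 challenge near maximal dose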
Target sequence (Q96LB2 whole entry, looked up): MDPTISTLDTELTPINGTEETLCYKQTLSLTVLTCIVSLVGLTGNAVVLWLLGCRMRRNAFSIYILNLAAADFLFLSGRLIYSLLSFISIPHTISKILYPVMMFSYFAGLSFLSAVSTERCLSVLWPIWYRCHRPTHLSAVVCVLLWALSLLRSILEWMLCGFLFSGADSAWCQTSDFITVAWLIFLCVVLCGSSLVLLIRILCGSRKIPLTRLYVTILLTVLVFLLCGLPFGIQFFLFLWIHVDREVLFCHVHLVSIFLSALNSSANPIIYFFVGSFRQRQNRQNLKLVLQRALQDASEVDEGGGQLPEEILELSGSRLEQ
RGS4 pot: RGS4 potentiation or activation | actives 0.92% (n = 310,000) | B-score at 10 µM | HEK293 M3R/inducible RGS4, carbachol calcium flux Fluo4; hits give low values | AID 463111;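 active means B-score of the integrated calcium signal more than 4 SD below the library mean, with starting fluorescence not abnormally high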;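 further: negative B-score means reduced calcium response which marks RGS4 activation or potentiation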
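test system = M3R-expressing HEK293 line, RGS4 induced by doxycycline | probe or stimulus = carbachol at ECmax as muscarinic agonist stimulus | timing = dye loading 30 min 37 °C, buffer rest 30 min RT | signal = calcium dye Fluo4 fluorescence | evaluation = B score from integrated fluorescence ratio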
MrgX1 allo act: human MrgX1 positive allosteric modulation, primary screen. Q96LB2. MrgX1-HEK293, Fluo-4 calcium flux, FDSS; hits give high values. B-score at 10 µM. actives 0.63% (n = 310,000);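 active means plate-corrected calcium response at least 3 library SD above typical, normal starting fluorescence, not activating the receptor alone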;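 further: compound read alongside a low EC10 to EC30 dose of BAM8-22 agonist; peak minus trough fluorescence over baseline measured at the second addition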
MrgX1 agonist: activates human MrgX1 receptor signaling; Q96LB2; MrgX1-HEK293 cells, Fluo-4 calcium fluorescence, agonist mode; hits give high values; B-score at 10 µM; actives 0.44% (n = 310,000);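 active means calcium response B-score plate-corrected fluorescence ratio at least 3 library SD, with starting fluorescence B-score inside 5 SD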
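Assay system: stable human MrgX1 HEK293 cell line. Quantity: 15,000 cells per well. Schedule: cells plated overnight, dye loaded 0.5 h 37 °C, 0.5 h room temperature. Detection: Fluo-4 NW calcium-flux fluorescence, kinetic read. Read-out basis: peak-minus-minimum fluorescence over baseline, converted to B scores. Control set: positive and negative control wells on each plate.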
MrgX1 allo conf: human MrgX1 positive allosteric modulation, re-confirmation | AID 602413 | shares compounds with MrgX1 allo act | activation (ratio percentage), % at 10 µM | MrgX1-HEK293, Fluo-4 calcium fluorescence, FDSS | actives 13% (n = 1,200);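 active means ratio at least 3 SD above the weak peptide control, stable starting fluorescence, no direct agonism earlier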;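 further: compound followed by low BAM8-22 agonist challenge near EC20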
MrgX1 ant reconf: confirmation of human MrgX1 receptor antagonists; AID 602420; shares compounds with MrgX1 antag; remaining BAM8-22 calcium response % of control (hits give low values), % at 10 µM; actives 19% (n = 2,300); MrgX1-HEK293, BAM8-22 calcium flux, Fluo-4; hits give low values;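 active means remaining agonist calcium response no higher than 100% minus 3 SD of agonist-only control wells, with starting fluorescence near control levels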;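 further: agonist BAM8-22 given at a near maximal EC90 to ECmax level; peak minus minimum fluorescence divided by baseline after agonist addition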
HEK293 Ca flux: MrgX1 antagonist counter-screen hit in parental HEK293 cells. actives 2% (n = 4,000). Fluo-4 calcium fluorescence, FDSS. fluorescence ratio F(max-min)/F0 at 10 µM. shares compounds with MrgX1 antag;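 active means duplicate-averaged calcium fluorescence ratio at least three times the standard deviation of buffer wells, a nonspecific response in parental cells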
HEK293 Ca counter: activity in parental HEK293 cells without MrgX1. parental HEK293 calcium flux, Fluo-4 fluorescence ratio; hits give high values. shares compounds with MrgX1 antag. AID 624114. actives 0.4% (n = 4,000). fluorescence ratio F(max-min)/F0 at 10 µM;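 active means calcium fluorescence ratio, averaged over duplicates, at least 3 SD of the buffer-well ratio, meaning a nonspecific response in receptor-free cells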;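 further: untransfected parental HEK293 lacking MrgX1 used as counterscreen for MrgX1 allosteric activators; fluorescence change taken during the second addition on a kinetic imager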
HEK293 Ca cntr2: counter-screen for MrgX1 activators: effect in parental HEK293 cells; shares compounds with MrgX1 antag; Fluo-4 calcium fluorescence (FDSS); hits give high values; fluorescence ratio F(max-min)/F0 at 10 µM; actives 8.7% (n = 4,000);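 active means calcium fluorescence ratio at least three times the spread of buffer wells, meaning a non-specific response in parental cells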
The depositor's hits bear a star; i = inactive; nt = no result given. Most compounds without a hit are left out; they make up all but 3.5% or so of the library.

SMILES	RGS4 inh	MrgX1 antag	RGS4 pot	MrgX1 allo act	MrgX1 agonist	MrgX1 allo conf	HEK293 Ca flux	HEK293 Ca counter	HEK293 Ca cntr2	others
COc1cccc(/C=N/NC(=O)C(=O)N2CCCC2)c1O	i	i	i	i	i	nt	nt	nt	nt
COc1ccc(-c2noc(N3CCCC(C(=O)Nc4ccccc4F)C3)n2)cc1 (stereo not drawn)	i	i	i	i	i	nt	nt	nt	nt
C/C(=C\C(=O)c1ccc(Cl)cc1)Nc1ccc(Br)cc1	i	i	i	i	i	nt	nt	nt	nt
Cc1cc(C)c2sc(NC(=O)c3ccc([N+](=O)[O-])o3)nc2c1	i	i	i	20.5*	i	i	i	i	i
CCOC(=O)N1CCN(C(=O)c2c[nH]c3ccc(S(=O)(=O)N(C)c4ccccc4C)cc3c2=O)CC1	i	i	i	i	i	nt	nt	nt	nt
CCN(CC)N=Nc1ccc(S(=O)(=O)N2CCSC2C(=O)O)cc1 (stereo not drawn)	i	i	i	i	i	nt	nt	nt	nt
COc1cccc(CNc2ccc(F)c(Cl)c2)c1O	i	i	i	26.5*	i	13.0%*	i	i	i
COc1ccccc1/C=C/C=C(\C#N)C(=O)NC(C)c1ccccc1 (stereo not drawn)	i	i	i	i	i	nt	nt	nt	nt
COc1ccc(S(=O)(=O)N2CCC(C(=O)NCC3CC3)CC2)cc1	i	i	i	12.6*	i	i	i	i	i
Cn1c(CN2CCCC2)nc2cc(NC(=O)c3ccc(Cl)cc3)ccc21	i	i	i	9*	i	i	i	i	i
COc1cc(SC)ccc1C(=O)NCc1ccc(C)cc1	i	i	i	6.53*	i	i	i	i	i
O=C(NC(NC(=S)Nc1ccc(Cl)cc1)C(Cl)(Cl)Cl)c1ccco1 (stereo not drawn)	i	i	i	i	i	nt	nt	nt	nt
O=C(NN1C(=O)/C(=C/c2ccc(O)cc2)SC1=S)c1cccc(O)c1	i	i	i	i	i	nt	nt	nt	nt
COc1ccc(C2=CC(c3c(C)nn(-c4ccccc4)c3Cl)n3nnnc3N2)cc1OC (stereo not drawn)	nt	i	nt	6.98*	i	i	i	i	i
COc1ccc(C2=C(Nc3ccc(C)cc3)c3ccccc3C2=O)cc1	i	i	i	10.9*	i	i	i	i	i
CC1=CSC2=NC(=O)/C(=C/c3cccc(OC(=O)c4ccco4)c3)C(=N)N12	i	i	i	29.1*	i	11.6%*	i	i	i
COc1ccc(-c2cc(=O)c3c(O)c(OC)c(O)cc3o2)cc1	i	i	i	i	i	nt	nt	nt	nt
Cc1ccc(Cn2ncc3c(N4CCN(Cc5ccc(Cl)cc5)CC4)ncnc32)cc1	i	-12.1*	i	8.4*	i	i	i	i	i	MrgX1 ant reconf=84.4%*
COc1ccccc1CCC(=O)OCC(=O)Nc1ccc(C(N)=O)cc1	i	i	i	i	i	nt	nt	nt	nt
CCOc1ccc(-c2[nH]ncc2-c2ccccc2)c(O)c1	i	i	i	12.8*	i	17.5%*	i	i	i
Cc1nc2ccccc2c2c1CC(C(C)(Cl)Br)O2 (stereo not drawn)	i	i	i	i	i	nt	nt	nt	nt
CC(OC(=O)c1cc(Br)ccc1O)C(=O)Nc1ccc(S(=O)(=O)N2CCCC2)cc1 (stereo not drawn)	i	i	i	i	i	nt	nt	nt	nt
CCOc1ccc(/C=C2\SC(=S)N(NS(=O)(=O)c3ccccc3)C2=O)cc1OC	i	i	i	i	i	nt	nt	nt	nt
O=C(NCCc1ccc(C(F)(F)F)cc1)C1CCC(=O)N(CCCc2ccccc2)C1 (stereo not drawn)	i	i	i	i	i	nt	nt	nt	nt
CCC1C(=NO)C(CC)C(c2ccccc2)NC1c1ccccc1 (stereo not drawn)	i	i	i	23.2*	i	i	i	i	i
SMILES	RGS4 inh	MrgX1 antag	RGS4 pot	MrgX1 allo act	MrgX1 agonist	MrgX1 allo conf	HEK293 Ca flux	HEK293 Ca counter	HEK293 Ca cntr2	others
Cc1ccc(-c2csc(NC(=O)c3cccc(C)c3)c2C(=O)O)cc1	i	i	i	6.65*	i	i	i	i	i
Cc1cc(C)c2c(N)c(C(=O)Nc3cccc(C)c3C)sc2n1	i	i	i	i	i	nt	nt	nt	nt
COc1cccc(-n2c(C)cc(/C=C3/C(=N)N4C(=NC3=O)SN=C4S(C)(=O)=O)c2C)c1	i	i	i	32.4*	i	2.0%*	i	i	i
CCc1sc(N(C(=O)Cc2ccccc2)c2ccccc2)nc1-c1ccccc1	i	i	i	i	i	nt	nt	nt	nt
O=C(COC(=O)C12CC3CC(CC(C3)C1)C2)Nc1ccccc1F	i	i	i	13*	i	i	i	i	i
COc1ccc(-c2csc(=NCCO)n2-c2ccccc2)cc1	i	-5.76*	i	8.75*	i	19.9%*	i	i	i	MrgX1 ant reconf=i
COc1ccc(C(O)c2nccc3cc(OC)c(OC)cc23)cc1OC (stereo not drawn)	i	i	i	9.46*	i	i	i	i	i
CC1CCCN(C(=O)Nc2ccc(Br)cc2Cl)C1 (stereo not drawn)	i	i	i	i	i	nt	nt	nt	nt
C[N+]1(CC(O)c2ccccc2)CCCCCC1 (stereo not drawn)	i	i	i	i	i	nt	nt	nt	nt
COc1ccc(C)cc1N/C(N)=N/c1nc(C)cc(C)n1	i	i	i	i	i	nt	nt	nt	nt
CCc1ccc(CN(Cc2cccnc2)C(=O)/C=C/c2ccc(OC)cc2)cc1	i	i	i	i	i	nt	nt	nt	nt
COc1cccc(NC(=O)CSc2nc3c(sc4ccccc43)c(=O)n2CCN(C)C)c1	i	i	i	7.52*	i	i	i	i	i
COc1cc2c(cc1OC)C1C(C(=O)Nc3ccccc3N3CCN(C)CC3)c3ccccc3C(=O)N1CC2 (stereo not drawn)	i	i	i	i	i	nt	nt	nt	nt
COCCN1C(=O)/C(=C/c2ccc(N3CCCC3)cc2C)SC1=S	i	i	i	19.4*	i	i	0.126*	i	48*
